# Legend:
# Heparanase = biological target: T1, Heparanase (Homo sapiens, UniProt Q9Y251); assay: Inhibition of human recombinant heparanase
# T1 sequence (Q9Y251 whole entry): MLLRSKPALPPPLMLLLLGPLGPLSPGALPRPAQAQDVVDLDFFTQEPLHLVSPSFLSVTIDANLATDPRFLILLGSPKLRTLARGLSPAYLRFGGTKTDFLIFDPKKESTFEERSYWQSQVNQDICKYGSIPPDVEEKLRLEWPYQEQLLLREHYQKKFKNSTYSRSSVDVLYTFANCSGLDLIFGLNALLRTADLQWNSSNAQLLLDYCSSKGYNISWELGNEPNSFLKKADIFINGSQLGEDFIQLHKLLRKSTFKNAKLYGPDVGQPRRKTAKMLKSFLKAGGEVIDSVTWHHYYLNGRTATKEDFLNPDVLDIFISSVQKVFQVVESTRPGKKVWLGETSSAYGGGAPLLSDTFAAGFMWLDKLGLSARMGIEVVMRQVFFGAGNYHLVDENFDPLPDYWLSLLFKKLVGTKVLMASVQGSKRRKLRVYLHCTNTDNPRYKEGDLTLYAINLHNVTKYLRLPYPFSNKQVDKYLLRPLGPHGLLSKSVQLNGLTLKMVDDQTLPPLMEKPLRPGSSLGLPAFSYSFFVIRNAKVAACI
# Outline: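 Recombinant human heparanase assayed by ultrafiltration with 3H-labelled heparan sulfate as substrate (Km = 1.64 μM). Ki values with standard error were derived from inhibition response curves.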
# [1] = biological target: Fibroblast growth factor 1 (Homo sapiens, UniProt P05230); assay: Binding affinity to FGF1 by surface plasmon-based solution affinity assay
# Chain of Fibroblast growth factor 1 (P05230 whole entry): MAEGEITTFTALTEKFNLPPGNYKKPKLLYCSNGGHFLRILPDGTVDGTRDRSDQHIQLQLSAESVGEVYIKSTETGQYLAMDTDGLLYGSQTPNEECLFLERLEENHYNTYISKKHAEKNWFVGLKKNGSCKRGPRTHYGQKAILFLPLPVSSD
# Outline: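 Surface plasmon resonance solution affinity assay on heparin-coated CM4 chips. Buffer: HBS-EP (10 mM HEPES pH 7.4, 150 mM NaCl, 3.0 mM EDTA, 0.005% polysorbate 20). Kd is the mean of at least duplicate measurements ± SD.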
# [2] = biological target: Fibroblast growth factor 2 (Homo sapiens, UniProt P09038); assay: Binding affinity to FGF2 by surface plasmon-based solution affinity assay
# Chain of Fibroblast growth factor 2 (P09038 143-288 limits assumed): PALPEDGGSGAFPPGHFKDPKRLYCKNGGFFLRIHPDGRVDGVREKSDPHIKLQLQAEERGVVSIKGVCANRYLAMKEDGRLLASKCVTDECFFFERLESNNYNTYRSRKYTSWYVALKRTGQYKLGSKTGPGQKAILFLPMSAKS
# Outline: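 Surface plasmon resonance solution affinity assay on heparin-coated CM4 chips. FGF-2 binding run in HBS-EP containing 300 mM NaCl. Kd is the mean of at least duplicate measurements ± SD.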
# [3] = biological target: T2, Vascular endothelial growth factor A (Homo sapiens, UniProt P15692); assay: Binding affinity to VEGF by surface plasmon-based solution affinity assay
# T2 sequence (P15692 whole entry): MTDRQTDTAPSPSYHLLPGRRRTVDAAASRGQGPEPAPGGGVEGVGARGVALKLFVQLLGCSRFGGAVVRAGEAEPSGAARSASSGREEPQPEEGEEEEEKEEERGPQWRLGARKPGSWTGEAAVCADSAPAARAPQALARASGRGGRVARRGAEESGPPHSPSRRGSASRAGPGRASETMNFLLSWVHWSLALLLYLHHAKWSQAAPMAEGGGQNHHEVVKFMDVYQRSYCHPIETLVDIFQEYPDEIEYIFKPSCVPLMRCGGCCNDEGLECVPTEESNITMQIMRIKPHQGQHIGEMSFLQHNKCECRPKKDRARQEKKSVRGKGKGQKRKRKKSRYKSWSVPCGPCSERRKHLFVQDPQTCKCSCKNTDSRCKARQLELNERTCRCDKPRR
compound,measurement,setting,value
O=P(O)(O)OC[C@H]1O[C@H](O[C@@H]2[C@H](OS(=O)(=O)O)[C@@H](O[C@@H]3[C@H](OS(=O)(=O)O)[C@@H](O[C@@H]4[C@H](OS(=O)(=O)O)[C@@H](O[C@@H]5[C@@H](OS(=O)(=O)O)O[C@H](COS(=O)(=O)O)[C@@H](OS(=O)(=O)O)[C@@H]5OS(=O)(=O)O)O[C@H](COS(=O)(=O)O)[C@H]4OS(=O)(=O)O)O[C@H](COS(=O)(=O)O)[C@H]3OS(=O)(=O)O)O[C@H](COS(=O)(=O)O)[C@H]2OS(=O)(=O)O)[C@@H](OS(=O)(=O)O)[C@@H](OS(=O)(=O)O)[C@@H]1OS(=O)(=O)O [PI-88],Ki,Heparanase,240 nM
same,Kd,[1],0.24 nM
same,Kd,[2],61 nM
same,Kd,[3],2.2 nM
